Assay results reported in article PMC10448036 (International Journal for Parasitology: Drugs and Drug …, 2023).
Where two headings read alike, the source gives them in different places. Marks after values point to notes of the source that are not given here.

How the values were obtained:
[1] = Plasma disposition kinetics; format: in vivo, lambs; details: for AUC0-LOQ / AUC0-∞: closantel in plasma, lambs
[2] = tested on: multiple resistant gastrointestinal nematodes (mainly H. contortus); assay: Faecal egg count reduction test; format: in vivo, lambs; details: for Nematode egg counts (mean): arithmetic mean; for Efficacy (%) [CI] (FECRT): 95% CI, Coles et al. (1992) formula
Haemoncus spp. = assay: L3 from pooled faecal cultures, by genus; format: in vivo, lambs
[3] = tested on: Other genera (Trichostrongylus spp.; Teladorsagia spp. and Oesophagostomum spp.); assay: L3 from pooled faecal cultures, by genus; format: in vivo, lambs
Outline: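 Naturally parasitized lambs (groups of 10) were dosed by weight on day 0 with two test compounds, alone or combined: the first at 5 mg/kg sc or 10 mg/kg oral, the second at 0.2 mg/kg sc or oral; untreated controls were kept. Rectal faeces were counted for epg by modified McMaster. Pooled group faecal cultures at days −1, 13, 22 and 28 gave L3 typed to genus. Genus efficacy = 100×(1−T/C) on arithmetic-mean epg partitioned by each genus's L3 proportion.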

[4] = tested on: Nematodirus spp., Oesphagostomum spp. and Trichuris ovis; assay: Adult nematode counts at necropsy; format: in vivo; details: 13 days post-treatment, sc and oral, lambs n = 2 per group
Outline: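 Naturally parasitized lambs, ranked by epg and split into groups of 10, were dosed on day 0 by individual weight with two test compounds, alone or combined. The first was given at 5 mg/kg sc or 10 mg/kg oral, the second at 0.2 mg/kg sc or oral. An untreated control group was kept. At 13 and 28 days post-treatment, two random animals per group were killed by captive bolt and exsanguinated.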

[5] = Adverse events / tolerability; format: in vivo; details: lambs, sc and oral treatments
H. contortus population = details: SUL experimental farm, ref Castells, personal communication; cited from earlier work
plasma proteins = details: ref Mohammed Ali and Bogan, 1987; Hennessy, 1993; cited from earlier work
susceptible H. contortus = details: single dose, sheep, absence of resistance, cited from earlier work
[6] = ref Hennessy and Ali, 1997; cited from earlier work
[7] = most species, ref Zulalian et al., 1994; cited from earlier work
[8] = tested on: gastrointestinal nematodes; details: cattle, ref Leathwick and Miller (2013), cited from earlier work
P-gp = details: ref Lespine et al., 2006; cited from earlier work
[9] = tested on: breast cancer resistance protein (BCRP); details: ref Pérez et al., 2009; cited from earlier work
[10] = CLO co-administered with MXD by the sc route vs CLO alone, P < 0.05
[11] = CLO 10 mg/kg oral alone (CLOoral)
[12] = Day 2 post-treatment, oral (CLO 10 mg/kg, MXD 0.2 mg/kg)
[13] = Day 2 post-treatment, subcutaneous (CLO 5 mg/kg, MXD 0.2 mg/kg)
[14] = Day 6 post-treatment, oral (CLO 10 mg/kg, MXD 0.2 mg/kg)
[15] = Day 6 post-treatment, subcutaneous (CLO 5 mg/kg, MXD 0.2 mg/kg)
[16] = Day 10 post-treatment, oral (CLO 10 mg/kg, MXD 0.2 mg/kg)
[17] = Day 13 post-treatment, oral (CLO 10 mg/kg, MXD 0.2 mg/kg)
[18] = Day 13 post-treatment, subcutaneous (CLO 5 mg/kg, MXD 0.2 mg/kg)
[19] = Day 22 post-treatment, oral (CLO 10 mg/kg, MXD 0.2 mg/kg)
[20] = Day 22 post-treatment, subcutaneous (CLO 5 mg/kg, MXD 0.2 mg/kg)
[21] = Day 28 post-treatment, oral (CLO 10 mg/kg, MXD 0.2 mg/kg)
[22] = Day 28 post-treatment, subcutaneous (CLO 5 mg/kg, MXD 0.2 mg/kg)
[23] = 22 days post-treatment, subcutaneous
[24] = 28 days post-treatment, subcutaneous

Compound | Quantified in plasma up to ([1]; post oral treatment) | Quantified in plasma up to ([1]; post sc treatment) | Nematode egg counts (mean) [2, 12] | Nematode egg counts (mean) [2, 13] | Nematode egg counts (mean) [2, 14] | Nematode egg counts (mean) [2, 15] | Nematode egg counts (mean) [2, 16] | Efficacy (%) [CI] (FECRT) [2, 17] | Nematode egg counts (mean) [2, 17] | Efficacy (%) [CI] (FECRT) [2, 18] | Nematode egg counts (mean) [2, 18] | Efficacy (%) [CI] (FECRT) [2, 19] | Nematode egg counts (mean) [2, 19] | Efficacy (%) [CI] (FECRT) [2, 20] | Nematode egg counts (mean) [2, 20] | Efficacy (%) [CI] (FECRT) [2, 21] | Nematode egg counts (mean) [2, 21] | Efficacy (%) [CI] (FECRT) [2, 22] | Nematode egg counts (mean) [2, 22] | Efficacy (%) (Haemoncus spp.; 22 days post-treatment, oral) | further results
Cc1cc(C(C#N)c2ccc(Cl)cc2)c(Cl)cc1NC(=O)c1cc(I)cc(I)c1O (centres unmarked) [CLO, closantel] | up to 28 days | up to 28 days | 630 ^b epg | 790 ^b epg | 550 ^b epg | 530 ^b epg | 770^c epg | 84 [71–91] % | 890 ^b epg | 85 [72–92] % | 830 ^b epg | 83 [73–89] % | 850 ^b epg | 82 [67–91] % | 863 ^b epg | 66 [36–82] % | 1350 epg | 84 [57–94] % | 650 epg | 4% | Longer MRT after co-administration [1, 10]: 42%; Longer T½el after co-administration [1, 10]: 39%; Plasma drug exposure (AUC0-LOQ) lower after oral than after sc treatment ([1]; CLO oral 10 mg/kg vs sc 5 mg/kg, P < 0.05): 34%; AUC0-LOQ ([1]; CLO 5 mg/kg sc alone (CLOSC)): 1570 ± 419^ab μg.d/mL; AUC0-∞ ([1]; CLO 5 mg/kg sc alone (CLOSC)): 2231 ± 662^ab μg.d/mL; AUC0-LOQ [1, 11]: 1042 ± 170^c μg.d/mL; AUC0-∞ [1, 11]: 1438 ± 367^b μg.d/mL; Efficacy (FECRT) ([2]; 13 days post-treatment, drug alone, over the sc and oral treatments): 84 to 85%; Efficacy (%) (Haemoncus spp.; [23]): 0%; Efficacy (%) (Haemoncus spp.; 28 days post-treatment, oral): 9%; Efficacy (%) (Haemoncus spp.; [24]): 1%; Efficacy (%) ([3]; 22 days post-treatment, oral): 96%; Efficacy (%) [3, 23]: 100%; Efficacy (%) [3, 24]: 99%; Fate of Nematodirus spp., Oesphagostomum spp. and Trichuris ovis [4]: survive; Adverse events [5]: No adverse events were observed; Efficacies of single dose (H. contortus population): above 85%; Binding to plasma proteins (plasma proteins): > 99%; Protection against reinfection up to (susceptible H. contortus; ref Hall et al., 1981): up to 28 days; Biodegradation by the ruminal fluid [6]: not exposed to any significant biodegradation
CO/N=C1\C[C@]2(C[C@@H]3C[C@@H](C/C=C(\C)C[C@@H](C)/C=C/C=C4\CO[C@@H]5[C@H](O)C(C)=C[C@@H](C(=O)O3)[C@]45O)O2)O[C@H](/C(C)=C/C(C)C)[C@H]1C [MXD, moxidectin] | ≤ 25 days | up to 28 days | 240 ^ab epg | 150 ^ab epg | 340 ^ab epg | 250^a epg | 530 ^bc epg | 80 [62–89] % | 1140 ^b epg | 92 [85–96] % | 430 ^b epg | 82 [53–93] % | 888 ^b epg | 80 [61–90] % | 975 ^b epg | 61 [6–84] % | 1525 epg | 74 [38–89] % | 1013 epg | 100% | AUC0-LOQ after the oral treatment as share of that after the sc treatment ([1]; MXD 0.2 mg/kg oral vs sc): 33%; Efficacy (%) (Haemoncus spp.; 13 days post-treatment, oral): 100%; Efficacy (%) (Haemoncus spp.; [23]): 100%; Efficacy (%) (Haemoncus spp.; 28 days post-treatment, oral): 100%; Efficacy (%) ([3]; 13 days post-treatment, oral): 0%; Efficacy (%) ([3]; 22 days post-treatment, oral): 0%; Efficacy (%) [3, 23]: 0%; Efficacy (%) ([3]; 28 days post-treatment, oral): 0%; Fate of Nematodirus spp., Oesphagostomum spp. and Trichuris ovis [4]: efficiently eliminated; Adverse events [5]: No adverse events were observed; Efficacies of single dose (H. contortus population): above 85%; Dose excreted unchanged in the faeces [7]: 90%; Protection against reinfection up to (susceptible H. contortus; ref Kerboeuf et al., 1995): ≤ 35 days; Efficacy ([8]; oral treatment): 91.1%; Efficacy ([8]; sc injection): 55.5%; Interaction with mammalian P-gp (P-gp): much weaker compared with ivermectin; Interaction with BCRP [9]: identified as a BCRP substrate
